Compound activity from PubChem BioAssay.
Only a selection was taken, and hits are over-represented in it overall.
S1P4 antagonist: human S1P4 receptor antagonism; O95977; S1P4-expressing cells, antagonist mode, reporter read-out; inhibition, % at 4.98 µM; 220,000 compounds, 0.26% hits; AID 1510; in the data active = inhibition above about 29%;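 note: 0% = wells stimulated with agonist and 100% = vehicle wells without agonist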
Target sequence (O95977 whole entry, looked up): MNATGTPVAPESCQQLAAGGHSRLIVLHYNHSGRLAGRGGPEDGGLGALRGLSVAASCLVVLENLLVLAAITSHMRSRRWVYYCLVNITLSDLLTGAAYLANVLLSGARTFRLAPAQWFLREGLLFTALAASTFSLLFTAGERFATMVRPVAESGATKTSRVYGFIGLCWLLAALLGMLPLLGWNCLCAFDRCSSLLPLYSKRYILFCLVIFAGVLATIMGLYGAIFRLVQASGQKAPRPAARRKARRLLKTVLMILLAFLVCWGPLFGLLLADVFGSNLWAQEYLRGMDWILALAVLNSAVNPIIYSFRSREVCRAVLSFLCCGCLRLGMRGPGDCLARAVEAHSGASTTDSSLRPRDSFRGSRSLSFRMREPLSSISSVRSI
S1P4 agonist: human S1P4 receptor agonism. S1P4-expressing cell line, agonist reporter assay. O95977. 220,000 compounds, 0.35% hits. activation, % at 4.98 µM. AID 1509; in the data active = activation above about 11%;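 note: 0% = DMSO vehicle and 100% = reference agonist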
Mdm2 ligase inh: Mdm2 E3 ligase (human) inhibition. cell-based MDM2 ubiquitination luciferase reporter, 2 h; 0 = plate control, 100 = twice control, blank-subtracted. signal enhancement, % at 5 µM. 210,000 compounds, 0.11% hits;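 active = signal enhancement of 30% or more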;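 note: luminescence tracks abundance of the self-degrading MDM2-luciferase fusion protein; higher signal means inhibition of MDM2 E3 ligase activity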
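Timing – 2 h compound exposure at 37 °C · Assay system – mammalian cells stably expressing self-ubiquitinating, self-degrading MDM2 E3–luciferase fusion · Amount – 2000 cells seeded into each well · Measure – % luminescence enhancement versus blank-corrected plate control mean · Measured by – SteadyLite luminescence, 15 min reagent step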
L major viab: inhibitors of Leishmania major promastigote growth; Leishmania major promastigotes, resazurin fluorescence viability; inhibition, % at 10 µM; 200,000 compounds, 9% hits; AID 1063; in the data active = inhibition above about 50%;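 note: promastigotes grown with compound for 44 hours at 28 °C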
S1P3 antagonist: blocks the human S1P3 receptor | Q99500 | CHO S1P3 NFAT-BLA reporter, FRET fluorescence, antagonist mode | inhibition, % at 4.98 µM | 170,000 compounds, 0.27% hits;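 active = inhibition above the plate cutoff, the mean inhibition of test wells on that plate plus 3 SD, cut at about 28% in these data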;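 note: cells challenged with S1P at its EC80 of 0.8 µM; blue over green emission ratio from cleaved BLA substrate after 4 h stimulation; 0% = S1P-stimulated wells and 100% = unstimulated DMSO-only wells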
* = called active by the depositor.

Results for CC1=NN(c2ccccc2)C(=O)/C1=C\C=C\c1ccccc1 ?
S1P4 antagonist: 8.7; S1P4 agonist: 1.5; Mdm2 ligase inh: 16.5; S1P3 antagonist: -5.4

What do the screens show for `CCSc1nccc(-c2nn(-c3ccc(C)cc3)ccc2=O)n1`?
S1P4 antagonist: 0.7; S1P4 agonist: -2.2; Mdm2 ligase inh: -8.7; L major viab: 7.8

What do the screens show for `O=S(=O)(Nc1cc(Sc2cccc3cccnc23)c(O)c2ccccc12)c1ccccc1`?
S1P4 antagonist: 17.7; S1P4 agonist: 0.7; Mdm2 ligase inh: 11.1; L major viab: 100.3*; S1P3 antagonist: -1.0

Results for Cc1cc(C)n(S(=O)(=O)c2ccc(C)c(C)c2C)n1 ?
S1P4 antagonist: -20.7; S1P4 agonist: 0.2; Mdm2 ligase inh: -7.8; L major viab: 31.1; S1P3 antagonist: -13.3

Results for Fc1ccc(-c2cn(-c3ccccc3)c3[n+]2CCS3)cc1 ?
S1P4 antagonist: -27.8; S1P4 agonist: 2.2; Mdm2 ligase inh: -3.6; S1P3 antagonist: 3.4

How did Cc1ccc(NC(=S)Nc2ccc(C(C)C)cc2)cc1S(=O)(=O)N1CCCCCC1 do in these assays?
S1P4 antagonist: -12.7; S1P4 agonist: 1.3; Mdm2 ligase inh: -19.0; L major viab: 7.4; S1P3 antagonist: -21.9

How did Cc1ccc(C2C3=C(CC(C)(C)CC3=O)OC3=C2C(=O)CC(C)(C)C3)cc1 do in these assays?
S1P4 antagonist: -23.0; S1P4 agonist: 4.0; Mdm2 ligase inh: -8.0; L major viab: 6.9; S1P3 antagonist: -1.9

Results for N#C/C(=C/c1ccc(CNS(=O)(=O)c2ccccc2)o1)C(N)=O ?
S1P4 antagonist: -6.4; S1P4 agonist: -1.2; Mdm2 ligase inh: -4.2; L major viab: 50.8*; S1P3 antagonist: -3.1

Results for COC(=O)/N=C/c1c(NCc2ccccc2)nc2c(C)cccn2c1=O ?
S1P4 antagonist: -4.0; S1P4 agonist: -0.5; Mdm2 ligase inh: -7.9; L major viab: 16.6; S1P3 antagonist: -7.4

What do the screens show for `COc1cc(Br)c(C2C(C#N)=C(N)Oc3n[nH]c(-c4cccnc4)c32)cc1OC` (stereo unspecified)?
S1P4 antagonist: 9.2; S1P4 agonist: 0.2; Mdm2 ligase inh: -22.1; L major viab: -2.4; S1P3 antagonist: -7.9

How did OCCN1CCN(CC#CCC(c2ccccc2)c2ccccc2)CC1 do in these assays?
S1P4 antagonist: -9.2; S1P4 agonist: -0.6; Mdm2 ligase inh: -5.9; S1P3 antagonist: 0.0

What do the screens show for `N#CC1=C(N)Oc2cc3ccccc3cc2C1c1cccnc1` (stereo unspecified)?
S1P4 antagonist: -8.1; S1P4 agonist: -0.1; Mdm2 ligase inh: -15.8; L major viab: 84.7*

What do the screens show for `Cc1c(/C=N/NC(=O)c2cccnc2)c2ccccn2c1C(=O)c1ccc(F)cc1`?
S1P4 antagonist: -23.2; S1P4 agonist: 0.8; Mdm2 ligase inh: -33.6; L major viab: 53.1*; S1P3 antagonist: -3.4

What do the screens show for `Nc1cccc(-n2nnnc2CN2CCOCC2)c1`?
S1P4 antagonist: -9.2; S1P4 agonist: 1.2; Mdm2 ligase inh: -6.3; L major viab: 28.2; S1P3 antagonist: -3.7

How did O=C(CSc1nc2ccccc2c(=O)n1CCCN1CCOCC1)c1c[nH]c2ccccc12 do in these assays?
S1P4 antagonist: 12.2; S1P4 agonist: 0.0; Mdm2 ligase inh: 2.7; L major viab: 53.2*; S1P3 antagonist: -8.5

How did CCOC(=O)CSc1nc2c(sc3ccccc32)c(=O)n1CCCN1CCOCC1 do in these assays?
S1P4 antagonist: -17.7; S1P4 agonist: 0.2; Mdm2 ligase inh: -11.3; L major viab: 100.0*; S1P3 antagonist: -17.5

How did Cc1cccc(CN2CCN(CC(=O)NCCCN3CCCC3=O)C2=O)c1 do in these assays?
S1P4 antagonist: -10.9; S1P4 agonist: -1.8; Mdm2 ligase inh: -16.2; L major viab: -5.1; S1P3 antagonist: -25.6

What do the screens show for `Cc1cc(N2CCN(C)CC2)nc2ccc(NC(=O)CCC(=O)NCCC3=CCCCC3)cc12`?
S1P4 antagonist: 11.6; S1P4 agonist: -1.4; L major viab: 100.2*; S1P3 antagonist: 6.0

What do the screens show for `CC(=O)N1c2ccc(Cl)cc2C2C=CCC2C1c1cccc2ccccc12` (stereo unspecified)?
S1P4 antagonist: -2.0; S1P4 agonist: 1.0; Mdm2 ligase inh: 17.5; L major viab: 22.3; S1P3 antagonist: 10.2

Results for N#Cc1ccc(C(=O)OCC(=O)Nc2ccc(S(N)(=O)=O)cc2)cc1 ?
S1P4 antagonist: -0.7; S1P4 agonist: -0.9; S1P3 antagonist: -10.7

What do the screens show for `CC1(C)CC(=O)C2=C(C1)C(c1cn(-c3ccccc3)nc1-c1ccccc1)C(C#N)=C(N)O2` (stereo unspecified)?
S1P4 antagonist: -6.8; S1P4 agonist: 0.2; Mdm2 ligase inh: -16.9; L major viab: 79.3*; S1P3 antagonist: -0.5

How did COC(=O)Cn1c(C)nc([N+](=O)[O-])c1Br do in these assays?
S1P4 antagonist: -8.0; S1P4 agonist: 1.8; Mdm2 ligase inh: -4.0; L major viab: 2.1; S1P3 antagonist: -4.4
